{"source": "ChEMBL document CHEMBL5113523", "about": "“Discovery of Cyclic Peptide Inhibitors Targeting PD-L1 for Cancer Immunotherapy” (J Med Chem, 2022)", "key": {"[1]": {"test": "Stability of the compound in 50% human serum assessed as half life measured upto 200 mins by LC-MS/MS analysis", "type": "ADME, cell-free", "how_it_was_run": "(§1)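 Peptide incubated in 50% human serum at 37 °C. Aliquots taken at set time points up to 3 h and the intact peptide quantified by LC-MS/MS. Mean ± SD, n = 3.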"}, "Homo sapiens": {"organism": "Homo sapiens", "test": "Antiproliferative activity against human DU-145 cells cocultured with PBMC cells at 10 uM incubated for 24 hrs by CellTiter-Glo luminescent cell viability assay", "type": "functional, cell-based"}, "[2]": {"test": "Stability of the compound in human serum assessed as compound remaining measured after 3 hrs by LC-MS/MS analysis relative to control", "type": "ADME, cell-free", "settings": "read-out: Stability", "how_it_was_run": "as §1"}, "[3]": {"biological_target": "Programmed cell death 1 ligand 1 (Homo sapiens) (UniProt Q9NZQ7)", "sequence (Q9NZQ7 whole entry)": "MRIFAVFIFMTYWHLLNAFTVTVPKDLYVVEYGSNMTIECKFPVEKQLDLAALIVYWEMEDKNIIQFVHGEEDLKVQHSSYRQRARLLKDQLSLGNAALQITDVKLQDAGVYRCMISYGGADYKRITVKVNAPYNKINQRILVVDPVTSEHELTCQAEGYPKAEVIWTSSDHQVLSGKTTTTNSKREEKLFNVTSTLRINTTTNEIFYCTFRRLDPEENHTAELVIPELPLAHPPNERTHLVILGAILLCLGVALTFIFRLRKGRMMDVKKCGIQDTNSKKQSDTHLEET", "test": "Binding affinity to PD-L1 overexpressing in human DU-145 cells at 25 to 100 nM incubated for 1 hr by flow cytometry analysis", "type": "cell-based", "settings": "dose 25-100 nM", "how_it_was_run": "(§2)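 Cells detached with enzyme-free dissociation buffer, suspended in PBS at 1×10^6 cells/mL, incubated with Cy5-labelled peptide at various concentrations for 1 h at 37 °C under slow rotation. Cells spun at 300g for 10 min, washed, resuspended in PBS and read by flow cytometry. PD-L1 knockout MDA-MB-231 served as the negative cell line. Mean ± SD, n = 3.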"}, "[4]": {"biological_target": "T1, Programmed cell death protein 1/Programmed cell death 1 ligand 1 (Homo sapiens, UniProt Q9NZQ7)", "T1 sequence (Q15116 whole entry)": "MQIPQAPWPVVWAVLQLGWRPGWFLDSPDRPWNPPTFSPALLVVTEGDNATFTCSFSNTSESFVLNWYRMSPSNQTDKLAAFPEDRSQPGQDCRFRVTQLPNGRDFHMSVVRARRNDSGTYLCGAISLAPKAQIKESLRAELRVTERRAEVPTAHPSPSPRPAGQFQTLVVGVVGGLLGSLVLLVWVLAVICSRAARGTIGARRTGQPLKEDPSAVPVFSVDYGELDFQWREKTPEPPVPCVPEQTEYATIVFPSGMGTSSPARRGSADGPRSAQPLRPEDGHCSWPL", "T1 sequence (Q9NZQ7 whole entry)": "as the sequence (Q9NZQ7 whole entry) above", "test": "Inhibition of human PD-1/PD-L1 interaction by surface plasmon resonance analysis", "type": "protein-complex assay", "how_it_was_run": "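Competitive SPR with PD-1 immobilised on the chip. Various peptide concentrations were preincubated with human PD-L1 in running buffer, then injected. PD-L1 alone was injected as the control. Blocking was taken from the drop in SPR response relative to that control. Mean ± SD, n = 3.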"}, "[5]": {"test": "Production against apoptosis in human PBMC cells cocultured with DU-145 cells assessed as increase in IFNgamma level in CD4+ T cell at 10 uM measured after 24 hrs by FACScalibur flow cytometry (reference value: 1.3%)", "type": "functional"}, "CT26 [6]": {"tested_on": "CT26", "test": "Antitumor activity against mouse CT26 cells implanted in BALB/c mouse syngeneic model at 0.5 mg/kg, ip administered daily starting from day 10 post inoculation and measured on day 18", "type": "functional, organism-based", "settings": "time 9.0 day", "how_it_was_run": "(§3)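 Balb/c mice (4 male + 4 female per group) implanted subcutaneously in right flank with ~1×10^6 CT26 cells; treatment began when tumors reached 200-250 mm3. Daily intraperitoneal dosing days 10–18, saline vehicle control group. Caliper volume = 1/2 × length × width2. TGI (%) = [1 − RTV treated/RTV control] × 100, RTV = day-18 volume / day-10 volume.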"}, "[7]": {"biological_target": "Programmed cell death 1 ligand 1 (Homo sapiens) (UniProt Q9NZQ7)", "test": "Binding affinity to PD-L1 overexpressing in human MDA-MB-231 cells at 25 to 100 nM incubated for 1 hr by flow cytometry analysis", "type": "cell-based", "settings": "dose 25-100 nM", "how_it_was_run": "as §2"}, "CT26 [8]": {"tested_on": "CT26", "test": "Antitumor activity against mouse CT26 cells implanted in BALB/c mouse syngeneic model assessed as tumor growth inhibition at 0.5 mg/kg, ip administered daily starting from day 10 post inoculation and measured on day 18 (reference value: 0%)", "type": "functional", "settings": "CT26, 216 h, time 9 day, read-out: TGI", "how_it_was_run": "as §3"}, "[9]": {"biological_target": "Programmed cell death 1 ligand 1 (Homo sapiens) (UniProt Q9NZQ7)", "test": "Binding affinity to PD-L1 deficient in human MCF7 cells at 25 to 100 nM incubated for 1 hr by flow cytometry analysis", "type": "cell-based", "settings": "dose 25-100 nM"}, "[10]": {"test": "Toxicity in BALB/c syngenic mouse bearing CT26 cells assessed as improvement in animal survival at 0.5 mg/kg, ip administered daily starting from day 10 post inoculation and measured on day 18", "type": "organism-based", "settings": "in vivo, 216 h, time 9 day", "how_it_was_run": "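Male and female Balb/c mice (4 of each per group) with about 1×10^6 CT26 cells implanted subcutaneously in the right flank. Grouped when tumours reached 200-250 mm3. Dosed 0.5 mg/kg i.p. daily from day 10 to day 18; saline i.p. as negative control. Caliper volume = 1/2 × length × width². Survival curves recorded.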"}, "[11]": {"biological_target": "Programmed cell death protein 1/Programmed cell death 1 ligand 1 (Mus musculus, UniProt Q9EP73)", "sequence (Q9EP73 whole entry)": "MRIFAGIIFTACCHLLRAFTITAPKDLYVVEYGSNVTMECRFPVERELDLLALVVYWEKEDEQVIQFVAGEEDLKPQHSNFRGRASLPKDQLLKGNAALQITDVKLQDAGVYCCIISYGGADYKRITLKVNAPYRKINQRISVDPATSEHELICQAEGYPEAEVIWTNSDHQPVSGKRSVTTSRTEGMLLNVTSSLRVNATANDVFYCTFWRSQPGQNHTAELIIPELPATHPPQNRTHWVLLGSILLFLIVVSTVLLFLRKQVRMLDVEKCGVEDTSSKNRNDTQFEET", "sequence (Q02242 whole entry, further chain)": "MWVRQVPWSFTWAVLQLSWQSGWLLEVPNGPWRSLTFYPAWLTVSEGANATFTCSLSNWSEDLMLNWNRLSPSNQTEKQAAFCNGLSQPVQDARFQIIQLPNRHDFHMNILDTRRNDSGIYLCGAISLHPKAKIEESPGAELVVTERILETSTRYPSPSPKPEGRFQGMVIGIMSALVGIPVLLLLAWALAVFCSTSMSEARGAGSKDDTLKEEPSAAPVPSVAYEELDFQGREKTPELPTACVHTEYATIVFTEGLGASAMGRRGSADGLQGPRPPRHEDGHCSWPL", "test": "Inhibition of mouse recombinant PD-1/PD-L1 interaction preincubated with compound for 2 hrs followed by PD-1 protein addition and measured after 1.5 hrs by inhibitor screening ELISA assay pair kit method", "type": "protein-complex assay", "how_it_was_run": "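Plate-based ELISA. Mouse PD-L1 (100 ng) coated for 16 h at 4 °C, then blocked with 2% BSA for 1.5 h at 37 °C. Peptide added for 2 h at 37 °C, then biotinylated mouse PD-1 for 1.5 h. Detection with streptavidin-HRP and chromogenic substrate, stopped with 2N H2SO4; OD450 referenced to OD540. IC50 determined; mean ± SD, n = 3.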"}, "[12]": {"test": "Production against apoptosis in human PBMC cells cocultured with DU-145 cells assessed as increase in IFNgamma level in CD8+ T cell at 10 uM measured after 24 hrs by FACScalibur flow cytometry (reference value: 1.3%)", "type": "functional"}, "[13]": {"test": "Production against apoptosis in human PBMC cells cocultured with DU-145 cells assessed as reduction in apoptosis of T cells at 10 uM measured after 24 hrs by annexin V-FITC/PI staining based FACScalibur flow cytometry (reference value: 24.5%)", "type": "functional", "design": "scale not given: the % may be the effect or the level left"}, "[14]": {"biological_target": "T1, Programmed cell death protein 1/Programmed cell death 1 ligand 1", "test": "Inhibition of human recombinant PD-1/PD-L1 interaction preincubated with compound for 2 hrs followed by PD-1 protein addition and measured after 1.5 hrs by inhibitor screening ELISA assay pair kit method", "type": "protein-complex assay", "how_it_was_run": "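Plates coated with 100 ng recombinant human PD-L1 at 4°C for 16 h, washed with PBS pH 7.2-7.4, then blocked with 2% BSA for 1.5 h at 37°C. Peptides added at set concentrations for 2 h at 37°C, then biotinylated PD-1 for 1.5 h. Detection with streptavidin-HRP and chromogenic substrate, stopped with 2N H2SO4. A450 referenced to 540 nm. Mean ± SD, n = 3.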"}, "[15]": {"test": "Stability of the compound in human serum assessed as drug degradation measured after 3 hrs by LC-MS/MS analysis", "type": "ADME, cell-free", "how_it_was_run": "as §1"}}, "note": "Activity calls are given as the source filed them. The rule behind the calls is not given here. Bridge positions count the residues as written; N and C are the ends. Peptide text beside a SMILES is read from it.", "data": [{"compound": "CC(=O)N[C@H]1CSSC[C@@H](C(=O)N[C@@H](Cc2c[nH]c3ccccc23)C(=O)N[C@@H](CC(N)=O)C(=O)N[C@@H](CC(C)C)C(=O)N[C@@H](CC(N)=O)C(=O)N[C@H](C(N)=O)[C@@H](C)O)NC(=O)[C@H](Cc2ccc(O)cc2)NC(=O)[C@H](Cc2ccc(O)cc2)NC(=O)[C@H](CO)NC(=O)[C@H](CCCNC(=N)N)NC(=O)[C@H](Cc2c[nH]cn2)NC1=O", "note": "(Ac-CHRSYYCWNLNT-NH2; disulfide 1-7)", "values": [{"measurement": "half-life", "setting": "[1]", "result": 70.8, "unit": "min"}, {"measurement": "Activity", "setting": "Homo sapiens", "result": "Active"}, {"measurement": "remaining at 3 h", "setting": "[2]", "result": 25, "unit": "%"}, {"measurement": "Activity", "setting": "[3]", "result": "Active"}, {"measurement": "IC50", "setting": "[4]", "result": 143, "unit": "nM"}, {"measurement": "Activity", "setting": "[5]", "result": 1.3, "unit": "%"}, {"measurement": "Activity", "setting": "CT26 [6]", "result": "Active"}, {"measurement": "Activity", "setting": "[7]", "result": "Active"}, {"measurement": "inhibition in vivo at 0.5 mg/kg", "setting": "CT26 [8]", "result": 33, "unit": "%"}, {"measurement": "Activity", "setting": "[9]", "result": "Active"}, {"measurement": "Activity", "setting": "[10]", "result": "Toxic"}, {"measurement": "IC50", "setting": "[11]", "result": 464, "unit": "nM"}, {"measurement": "Activity", "setting": "[12]", "result": 1.5, "unit": "%"}, {"measurement": "Activity", "setting": "[13]", "result": 10.6, "unit": "%"}, {"measurement": "IC50", "setting": "[14]", "result": 440, "unit": "nM"}]}, {"compound": "CC(=O)N[C@H]1CSSC[C@@H](C(N)=O)NC(=O)[C@H](CC(N)=O)NC(=O)[C@H](CC(C)C)NC(=O)[C@H](CC(N)=O)NC(=O)[C@H](Cc2c[nH]c3ccccc23)NC(=O)[C@H]([C@@H](C)O)NC(=O)[C@H](Cc2ccc(O)cc2)NC(=O)[C@H](Cc2ccc(O)cc2)NC(=O)[C@H](CO)NC(=O)[C@H](CCCNC(=N)N)NC(=O)[C@H](Cc2c[nH]cn2)NC1=O", "note": "(Ac-CHRSYYTWNLNC-NH2; disulfide 1-12)", "values": [{"measurement": "half-life", "setting": "[1]", "result": 38.1, "unit": "min"}, {"measurement": "Activity", "setting": "Homo sapiens", "result": "Active"}, {"measurement": "Activity", "setting": "[3]", "result": "Active"}, {"measurement": "IC50", "setting": "[4]", "result": 119, "unit": "nM"}, {"measurement": "Activity", "setting": "[5]", "result": 1.5, "unit": "%"}, {"measurement": "Activity", "setting": "CT26 [6]", "result": "Active"}, {"measurement": "Activity", "setting": "[7]", "result": "Active"}, {"measurement": "inhibition in vivo at 0.5 mg/kg", "setting": "CT26 [8]", "result": 60.6, "unit": "%"}, {"measurement": "Activity", "setting": "[9]", "result": "Active"}, {"measurement": "Activity", "setting": "[10]", "result": "Toxic"}, {"measurement": "IC50", "setting": "[11]", "result": 552, "unit": "nM"}, {"measurement": "Activity", "setting": "[12]", "result": 1.7, "unit": "%"}, {"measurement": "Activity", "setting": "[13]", "result": 12.2, "unit": "%"}, {"measurement": "IC50", "setting": "[14]", "result": 180, "unit": "nM"}]}, {"compound": "H-WHRSYYTWNLNT-OH", "values": [{"measurement": "Drug degradation", "setting": "[15]", "result": "Active"}, {"measurement": "Activity", "setting": "[3]", "result": "Active"}, {"measurement": "Activity", "setting": "[5]", "result": 1.5, "unit": "%"}, {"measurement": "Activity", "setting": "[7]", "result": "Active"}, {"measurement": "inhibition in vivo at 0.5 mg/kg", "setting": "CT26 [8]", "result": 16.3, "unit": "%"}, {"measurement": "Activity", "setting": "[9]", "result": "Active"}, {"measurement": "Activity", "setting": "[10]", "result": "Non-Toxic"}, {"measurement": "IC50", "setting": "[11]", "result": 4280, "unit": "nM"}, {"measurement": "Activity", "setting": "[12]", "result": 1.4, "unit": "%"}, {"measurement": "Activity", "setting": "[13]", "result": 14.5, "unit": "%"}]}]}
